In ChEMBL document CHEMBL5338802, “To Fold or Not to Fold: Diastereomeric Optimization of an α-Helical Antimicrobial Peptide” (J Med Chem, 2023):
≈ marks a conversion by molar mass, not a printed value. Calls of active or inactive are those of the source. The calls are words filed in the database; no cut-off is given here. Non-standard residues stand in square brackets, D forms with d. Residues, ends and D or L forms follow the SMILES beside them.

What was measured:
Erythrocyte = assay: Hemolytic activity in human RBC incubated for 4 hrs by visual analysis; format: toxicity, cell-based
Burkholderia cenocepacia = assay: Antimicrobial activity against multidrug-resistant Burkholderia cenocepacia assessed as microbial growth inhibition incubated for 16 to 20 hrs by broth microdilution method; format: functional; conditions: time 16-20 hrs
Method in brief: (§1)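 Broth microdilution in Mueller–Hinton broth pH 7.4. Peptides serially diluted 1/2 from 2 mg/mL water stocks over 0.5–64 μg/mL. Overnight LB colony culture diluted to OD600 0.022; roughly 5 × 10^5 CFU final inoculum. Static incubation at 37 °C for 16–20 h, then MTT added at room temperature. MIC is the lowest concentration with no visible growth, read by eye. Two independent duplicates.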

HEK293 = assay: Cytotoxicity against HEK293 cells assessed as reduction in cell viability at 0 to 200 uM incubated for 24 hrs by Alamar blue assay; format: toxicity, cell-based; conditions: human, hek293, 24 h, dose 0-200 µM
Method in brief: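 HEK293 cells were kept in DMEM with 10% FBS and penicillin/streptomycin, seeded at 4000 cells/well the day before, then exposed to peptide at 0–200 μM for 24 h at 37 °C, 5% CO2. Viability was read with 10% AlamarBlue for 3–5 h (ex 560/em 590 nm), normalized to untreated cells.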

Staphylococcus aureus = assay: Antimicrobial activity against methicillin-resistant Staphylococcus aureus COL assessed as microbial growth inhibition incubated for 16 to 20 hrs by MTT assay; format: functional; conditions: time 16-20 hrs
Method in brief: as §1, with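 “7.4.” for “7.4. Peptides serially diluted 1/2 from 2 mg/mL water stocks over 0.5–64 μg/mL.”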

[1] = Proteolytic stability in human serum assessed as drug degradation at 200 uM incubated for 10 mins by RP-HPLC analysis; format: ADME, cell-free
Pseudomonas aeruginosa [2] = assay: Antimicrobial activity against Pseudomonas aeruginosa PAO1 assessed as bacterial killing at 8 ug/ml measured after 1 hr by time-kill assay; format: functional, organism-based; conditions: dose 8.0 µg/ml
Method in brief: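 P. aeruginosa PAO1 from an overnight LB culture was diluted to 2 × 10^6 CFU/mL in MH, pH 7.4, then mixed 1:1 with peptide in MH and incubated at 37 °C with shaking at 180 rpm. Survivors were counted by plating 10-fold dilutions on LB agar at 0–6 h (37 °C, 10 h). Done in triplicate.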

Klebsiella pneumoniae = assay: Antimicrobial activity against Klebsiella pneumoniae NCTC418 assessed as microbial growth inhibition incubated for 16 to 20 hrs by broth microdilution method; format: functional; conditions: time 16-20 hrs
Method in brief: as §1, with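 “7.4.” for “7.4. Peptides serially diluted 1/2 from 2 mg/mL water stocks over 0.5–64 μg/mL.”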

Pseudomonas aeruginosa [3] = assay: Antimicrobial activity against Pseudomonas aeruginosa PAO1 assessed as microbial growth inhibition incubated for 16 to 20 hrs by broth microdilution method; format: functional; conditions: time 16-20 hrs
Method in brief: (§2)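 Broth microdilution in MH broth, pH 7.4. An overnight LB colony culture (37 °C, 180 rpm) was diluted to OD600 0.022, giving about 5 × 10^5 CFU per well. MTT was then added, and MIC was read by eye as the lowest concentration without visible growth. Two independent duplicates were run.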

Cell membrane = assay: Induction of membrane disruption in bacterial membrane mimic EYPG vesicles assessed as carboxyfluorescein leakage at 10 ug/ml measured after 240 secs by fluorescence based assay; format: subcellular; conditions: dose 10.0 µg/ml, time 240.0 sec
[4] = Induction of membrane disruption in eukaryotic inner membrane mimic EYPC vesicles assessed as carboxyfluorescein leakage at 10 ug/ml measured after 240 secs by fluorescence based assay; format: cell membranes; conditions: dose 10.0 µg/ml, time 240.0 sec
Escherichia coli = assay: Antimicrobial activity against Escherichia coli W3110 assessed as microbial growth inhibition incubated for 16 to 20 hrs by broth microdilution method; format: functional; conditions: time 16-20 hrs; method in brief: as §2
Acinetobacter baumannii = assay: Antimicrobial growth against Acinetobacter baumannii ATCC 19606 assessed as microbial growth inhibition incubated for 16 to 20 hrs by broth microdilution method; format: functional; conditions: time 16-20 hrs; method in brief: as §2

Row | Compound | MHC (Erythrocyte) [µg/mL] | MIC (Burkholderia cenocepacia) [µg/mL] | MIC (Staphylococcus aureus) [µg/mL] | MIC (Klebsiella pneumoniae) [µg/mL] | MIC (Pseudomonas aeruginosa [3]) [µg/mL] | also measured
1 | CC(C)C[C@H](NC(=O)[C@H](CC(C)C)NC(=O)[C@H](CC(C)C)NC(=O)[C@H](CCCCN)NC(=O)[C@H](CC(C)C)NC(=O)[C@H](CC(C)C)NC(=O)[C@H](CCCCN)NC(=O)[C@@H](CC(C)C)NC(=O)[C@@H](CC(C)C)NC(=O)[C@@H](CCCCN)NC(=O)[C@@H](N)CCCCN)C(N)=O | < 15.6 | > 64 |  |  |  | 
2 | CC(C)C[C@H](NC(=O)[C@H](CC(C)C)NC(=O)[C@H](CC(C)C)NC(=O)[C@H](CCCCN)NC(=O)[C@H](CC(C)C)NC(=O)[C@H](CC(C)C)NC(=O)[C@H](CCCCN)NC(=O)[C@H](CC(C)C)NC(=O)[C@H](CC(C)C)NC(=O)[C@H](CCCCN)NC(=O)[C@@H](N)CCCCN)C(N)=O | 125 |  |  |  |  | Activity (HEK293): Non-Toxic
3 | CC(C)C[C@H](NC(=O)[C@H](CC(C)C)NC(=O)[C@H](CC(C)C)NC(=O)[C@@H](CCCNC(=N)N)NC(=O)[C@H](CC(C)C)NC(=O)[C@H](CC(C)C)NC(=O)[C@@H](CCCNC(=N)N)NC(=O)[C@H](CC(C)C)NC(=O)[C@H](CC(C)C)NC(=O)[C@@H](CCCNC(=N)N)NC(=O)[C@H](N)CCCNC(=N)N)C(N)=O (H-[dR][dR]LL[dR]LL[dR]LLL-NH2) | 125 |  | 2 (≈ 1.39 µM) |  |  | 
4 | CC(C)C[C@@H](NC(=O)[C@@H](CC(C)C)NC(=O)[C@@H](CC(C)C)NC(=O)[C@H](CCCCN)NC(=O)[C@@H](CC(C)C)NC(=O)[C@@H](CC(C)C)NC(=O)[C@H](CCCCN)NC(=O)[C@@H](CC(C)C)NC(=O)[C@@H](CC(C)C)NC(=O)[C@H](CCCCN)NC(=O)[C@@H](N)CCCCN)C(N)=O | 250 |  |  |  |  | Stability [1]: Unstable
5 | CC(C)C[C@H](NC(=O)[C@H](CC(C)C)NC(=O)[C@H](CC(C)C)NC(=O)[C@H](CCCCN)NC(=O)[C@H](CC(C)C)NC(=O)[C@H](CC(C)C)NC(=O)[C@H](CCCCN)NC(=O)[C@H](CC(C)C)NC(=O)[C@H](CC(C)C)NC(=O)[C@@H](CCCCN)NC(=O)[C@H](N)CCCCN)C(N)=O | < 15.6 | > 64 |  |  |  | 
6 | CC(C)C[C@H](NC(=O)[C@H](CC(C)C)NC(=O)[C@H](CCCCN)NC(=O)[C@H](CC(C)C)NC(=O)[C@H](CC(C)C)NC(=O)[C@@H](CCCCN)NC(=O)[C@H](N)CCCCN)C(=O)N[C@@H](CCCCN)C(=O)N[C@@H](CC(C)C)C(=O)N[C@@H](CC(C)C)C(=O)N[C@H](CC(C)C)C(N)=O | 125 | > 64 |  |  |  | Activity (Pseudomonas aeruginosa [2]): Active
7 | CC(C)C[C@H](NC(=O)[C@H](CC(C)C)NC(=O)[C@H](CC(C)C)NC(=O)[C@H](CCCCN)NC(=O)[C@H](CC(C)C)NC(=O)[C@H](CC(C)C)NC(=O)[C@H](CCCCN)NC(=O)[C@@H](CC(C)C)NC(=O)[C@H](CC(C)C)NC(=O)[C@@H](CCCCN)NC(=O)[C@@H](N)CCCCN)C(N)=O | < 15.6 | > 64 |  |  |  | 
8 | CC(C)C[C@H](NC(=O)[C@H](CC(C)C)NC(=O)[C@H](CC(C)C)NC(=O)[C@H](CCCCN)NC(=O)[C@H](CC(C)C)NC(=O)[C@H](CC(C)C)NC(=O)[C@H](CCCCN)NC(=O)[C@H](CC(C)C)NC(=O)[C@H](CC(C)C)NC(=O)[C@@H](CCCCN)NC(=O)[C@@H](N)CCCCN)C(N)=O | < 15.6 | > 64 |  |  |  | 
9 | CC[C@H](C)[C@H](NC(=O)[C@@H](NC(=O)[C@@H](NC(=O)[C@@H](CCCCN)NC(=O)[C@@H](NC(=O)[C@@H](NC(=O)[C@@H](CCCCN)NC(=O)[C@@H](NC(=O)[C@@H](NC(=O)[C@@H](CCCCN)NC(=O)[C@H](N)CCCCN)[C@@H](C)CC)[C@@H](C)CC)[C@@H](C)CC)[C@@H](C)CC)[C@@H](C)CC)[C@@H](C)CC)C(N)=O (H-[dK][dK]II[dK]II[dK]III-NH2) | 125 |  | > 64 | > 64 |  | 
10 | H-RRLLRLLRLLL-NH2 | 15.6 |  |  |  | 8 | Activity (Cell membrane): 30%; Activity [4]: 99%
11 | CC[C@H](C)[C@H](NC(=O)[C@@H](NC(=O)[C@@H](NC(=O)[C@@H](CCCNC(=N)N)NC(=O)[C@@H](NC(=O)[C@@H](NC(=O)[C@@H](CCCNC(=N)N)NC(=O)[C@@H](NC(=O)[C@@H](NC(=O)[C@@H](CCCNC(=N)N)NC(=O)[C@H](N)CCCNC(=N)N)[C@@H](C)CC)[C@@H](C)CC)[C@@H](C)CC)[C@@H](C)CC)[C@@H](C)CC)[C@@H](C)CC)C(N)=O (H-[dR][dR]II[dR]II[dR]III-NH2) | 250 |  | 8 (≈ 5.58 µM) | 32 (≈ 22.3 µM) | 4 (≈ 2.79 µM) | Activity (Cell membrane): 98%; MIC (Escherichia coli): 8 µg/mL (≈ 5.58 µM); Activity [4]: 8%; MIC (Acinetobacter baumannii): 8 µg/mL (≈ 5.58 µM)
12 | CC(C)C[C@H](NC(=O)[C@H](CCCCN)NC(=O)[C@H](N)CCCCN)C(=O)N[C@@H](CC(C)C)C(=O)N[C@@H](CCCCN)C(=O)N[C@@H](CC(C)C)C(=O)N[C@@H](CC(C)C)C(=O)N[C@@H](CCCCN)C(=O)N[C@@H](CC(C)C)C(=O)N[C@@H](CC(C)C)C(=O)N[C@H](CC(C)C)C(N)=O | 62.5 |  |  |  |  | Activity (Pseudomonas aeruginosa [2]): Active
13 | H-KKLLKLLKLLLKKLLKLLKLLL-NH2 | < 15.6 |  | > 64 | > 64 | > 64 | MIC (Escherichia coli): > 64 µg/mL; MIC (Acinetobacter baumannii): > 64 µg/mL
14 | H-KKIIKIIKIII-NH2 | 62.5 |  | > 64 | > 64 | > 64 | 
15 | CC(C)C[C@H](NC(=O)[C@H](CC(C)C)NC(=O)[C@H](CC(C)C)NC(=O)[C@@H](CCCCN)NC(=O)[C@H](CC(C)C)NC(=O)[C@H](CC(C)C)NC(=O)[C@@H](CCCCN)NC(=O)[C@H](CC(C)C)NC(=O)[C@H](CC(C)C)NC(=O)[C@@H](CCCCN)NC(=O)[C@@H](CCCCN)NC(=O)[C@H](CC(C)C)NC(=O)[C@H](CC(C)C)NC(=O)[C@H](CC(C)C)NC(=O)[C@@H](CCCCN)NC(=O)[C@H](CC(C)C)NC(=O)[C@H](CC(C)C)NC(=O)[C@@H](CCCCN)NC(=O)[C@H](CC(C)C)NC(=O)[C@H](CC(C)C)NC(=O)[C@@H](CCCCN)NC(=O)[C@H](N)CCCCN)C(N)=O (H-[dK][dK]LL[dK]LL[dK]LLL[dK][dK]LL[dK]LL[dK]LLL-NH2) | < 15.6 |  | > 64 | > 64 | > 64 | MIC (Acinetobacter baumannii): > 64 µg/mL
16 | H-RRIIRIIRIII-NH2 | 62.5 |  | 16 | 16 | 64 | Activity (Cell membrane): 99%; MIC (Escherichia coli): 16 µg/mL; Activity [4]: 39%; MIC (Acinetobacter baumannii): 8 µg/mL
17 | CC(C)C[C@H](NC(=O)[C@H](CC(C)C)NC(=O)[C@H](CC(C)C)NC(=O)[C@H](CCCCN)NC(=O)[C@@H](CC(C)C)NC(=O)[C@H](CC(C)C)NC(=O)[C@H](CCCCN)NC(=O)[C@@H](CC(C)C)NC(=O)[C@@H](CC(C)C)NC(=O)[C@@H](CCCCN)NC(=O)[C@@H](N)CCCCN)C(N)=O | 62.5 | > 64 |  |  |  | 
